Active and inactive are the calls of the source. The rule behind the calls is not given here.
Key:
CCRF-CEM = assay: Growth inhibition of human CCRF-CEM cells after 48 hrs by SRB assay; format: functional
HUVEC = assay: Antiangiogenic activity in HUVEC cells assessed inhibition of tube formation at 1 uM after 16 hrs by tube formation assay; format: functional, cell-based; conditions: Homo sapiens
In short: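 HUVEC cells (1 × 10⁵) are seeded onto a Matrigel surface and tube formation is scored after treatment.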

MCF7 [1] = assay: Cell cycle arrest in human MCF7 cells by accumulation at G2/M phase at 10 uM after 48 hrs by flow cytometry (Rvb=5.9%); format: functional
Aorta = assay: Antiangiogenic activity in rat aortic rings assessed inhibition of sprouts formation at 5 uM after 6 days by aortic ring assay; format: functional, tissue-based
DU-145 = assay: Growth inhibition of human DU145 cells after 48 hrs by SRB assay; format: functional; conditions: DU-145, 48 h
In short: (§1)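 This is the NCI cell-line panel. Cells are exposed for 48 h to five concentrations in 10-fold serial dilution. Growth is read by the SRB protein assay, and GI₅₀ is calculated from log dose–response curves.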

[2] = Inhibition of tubulin in rat A10 cells assessed as induction of cellular microtubule disassembly after 18 hrs by indirect immunofluorescence technique; format: cell-based; conditions: A10, 18 h
In short: (§2)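 A-10 cells plated on glass coverslips and treated with compound at varying concentrations for 18 h. After fixation, microtubules immunostained with a β-tubulin antibody (indirect immunofluorescence) and nuclei stained with DAPI. Read by fluorescence microscopy. Percentage of cellular microtubule loss estimated visually across the concentration range.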

UACC-257 = assay: Growth inhibition of human UACC257 cells after 48 hrs by SRB assay; format: functional; conditions: UACC-257, 48 h
In short: (§3)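 NCI human tumor cell line panel. Cells exposed for 48 h to five concentrations in a 10-fold serial dilution. Growth inhibition read as total cell protein by sulforhodamine B staining. GI50 calculated from log dose–response curves.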

RXF 393 = assay: Growth inhibition of human RXF393 cells after 48 hrs by SRB assay; format: functional; conditions: RXF 393, 48 h; in short: as §1
[3] = Displacement of [3H]colchicine from tubulin at 50 uM by turbidimetry; conditions: in the assay text read “by DEAE-cellulose filter method” for “by turbidimetry”
In short: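 Binding of [³H]colchicine to tubulin (1.0 µM, 0.1 mg/mL) is measured by the DEAE-cellulose filter method. The radioligand is at 5.0 µM and test agents at 5 or 50 µM. Each is run in triplicate.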

MDA-MB-435 = assay: Growth inhibition of human MDA-MB-435 cells after 48 hrs by SRB assay; format: functional; conditions: MDA-MB-435, 48 h; in short: as §1
786-0 = assay: Growth inhibition of human 786-0 cells after 48 hrs by SRB assay; format: functional; conditions: 786-0, 48 h; in short: as §1
MCF7 [4] = assay: Cell cycle arrest in human MCF7 cells by accumulation at G2/M phase at 0.1 uM after 48 hrs by flow cytometry (Rvb=5.9%); format: functional
KM12 = assay: Growth inhibition of human KM12 cells after 48 hrs by SRB assay; format: functional; conditions: KM12, 48 h
SR = assay: Growth inhibition of human SR cells after 48 hrs by SRB assay; format: functional; in short: as §3
EKVX = assay: Growth inhibition of human EKVX cells after 48 hrs by SRB assay; format: functional
SK-MEL-2 = assay: Growth inhibition of human SK-MEL-2 cells after 48 hrs by SRB assay; format: functional; conditions: SK-MEL-2, 48 h; in short: as §3
MOLT-4 = assay: Growth inhibition of human MOLT4 cells after 48 hrs by SRB assay; format: functional; conditions: MOLT-4, 48 h
Malme-3M = assay: Growth inhibition of human MALME-3M cells after 48 hrs by SRB assay; format: functional; in short: as §1
OVCAR-8 = assay: Growth inhibition of human OVCAR8 cells after 48 hrs by SRB assay; format: functional; conditions: OVCAR-8, 48 h; in short: as §1
SK-MEL-5 = assay: Growth inhibition of human SK-MEL-5 cells after 48 hrs by SRB assay; format: functional; conditions: SK-MEL-5, 48 h; in short: as §3
HOP-92 = assay: Growth inhibition of human HOP92 cells after 48 hrs by SRB assay; format: functional; conditions: HOP-92, 48 h
SW-620 = assay: Growth inhibition of human SW620 cells after 48 hrs by SRB assay; format: functional; conditions: SW-620, 48 h; in short: as §3
K562 = assay: Growth inhibition of human K562 cells after 48 hrs by SRB assay; format: functional; conditions: K562, 48 h
NCI-H460 = assay: Growth inhibition of human NCI-H460 cells after 48 hrs by SRB assay; format: functional; conditions: NCI-H460, 48 h
NCI-H226 = assay: Growth inhibition of human NCI-H226 cells after 48 hrs by SRB assay; format: functional; conditions: NCI-H226, 48 h
SF-295 = assay: Growth inhibition of human SF295 cells after 48 hrs by SRB assay; format: functional; conditions: SF-295, 48 h; in short: as §1
BT-549 = assay: Growth inhibition of human BT549 cells after 48 hrs by SRB assay; format: functional; conditions: BT-549, 48 h; in short: as §1
SF-539 = assay: Growth inhibition of human SF539 cells after 48 hrs by SRB assay; format: functional; conditions: SF-539, 48 h; in short: as §3
UACC-62 = assay: Growth inhibition of human UACC62 cells after 48 hrs by SRB assay; format: functional; conditions: UACC-62, 48 h; in short: as §3
LOX IMVI = assay: Growth inhibition of human LOXIMVI cells after 48 hrs by SRB assay; format: functional; in short: as §1
OVCAR-5 = assay: Growth inhibition of human OVCAR5 cells after 48 hrs by SRB assay; format: functional; conditions: OVCAR-5, 48 h; in short: as §1
[5] = Inhibition of tubulin polymerization by turbidimetry
In short: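 Tubulin at 10 µM (1.0 mg/mL). Polymerization followed turbidimetrically at 350 nm in temperature-controlled spectrophotometers.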

SF-268 = assay: Growth inhibition of human SF268 cells after 48 hrs by SRB assay; format: functional; conditions: SF-268, 48 h; in short: as §1
A498 = assay: Growth inhibition of human A498 cells after 48 hrs by SRB assay; format: functional; conditions: A498, 48 h; in short: as §1
HCC 2998 = assay: Growth inhibition of human HCC2998 cells after 48 hrs by SRB assay; format: functional; conditions: HCC 2998, 48 h
TK-10 = assay: Growth inhibition of human TK10 cells after 48 hrs by SRB assay; format: functional; conditions: TK-10, 48 h; in short: as §3
ACHN = assay: Growth inhibition of human ACHN cells after 48 hrs by SRB assay; format: functional; in short: as §1
PC-3 = assay: Growth inhibition of human PC3 cells after 48 hrs by SRB assay; format: functional; conditions: PC-3, 48 h; in short: as §1
M14 = assay: Growth inhibition of human M14 cells after 48 hrs by SRB assay; format: functional; conditions: M14, 48 h; in short: as §1
OVCAR-4 = assay: Growth inhibition of human OVCAR4 cells after 48 hrs by SRB assay; format: functional; conditions: OVCAR-4, 48 h; in short: as §1
IGROV-1 = assay: Growth inhibition of human IGROV1 cells after 48 hrs by SRB assay; format: functional; conditions: IGROV-1, 48 h; in short: as §1
MDA-MB-231 = assay: Growth inhibition of human MDA-MB-231 cells after 48 hrs by SRB assay; format: functional; conditions: MDA-MB-231, 48 h; in short: as §1
A549 = assay: Growth inhibition of human A549 cells after 48 hrs by SRB assay; format: functional; conditions: A549, 48 h
OVCAR-3 = assay: Growth inhibition of human OVCAR-3 cells after 48 hrs by SRB assay; format: functional; conditions: OVCAR-3, 48 h; in short: as §1
A10 = assay: Inhibition of tubulin in rat A10 cells assessed as thinning of microtubule network at 20 uM after 18 hrs by fluorescence microscopy; format: cell-based; in short: as §2
MCF7 [6] = assay: Growth inhibition of human MCF7 cells after 48 hrs by SRB assay; format: functional; conditions: MCF7, 48 h; in short: as §1
SN12C = assay: Growth inhibition of human SN12C cells after 48 hrs by SRB assay; format: functional; in short: as §3
U-251 = assay: Growth inhibition of human U251 cells after 48 hrs by SRB assay; format: functional; conditions: U-251, 48 h; in short: as §3
[7] = Displacement of [3H]colchicine from tubulin at 5 uM by DEAE-cellulose filter method
HCT-15 = assay: Growth inhibition of human HCT15 cells after 48 hrs by SRB assay; format: functional; conditions: HCT-15, 48 h
MCF7 [8] = assay: Cell cycle arrest in human MCF7 cells by accumulation at G2/M phase at 1 uM after 48 hrs by flow cytometry (Rvb=5.9%); format: functional
HCT-116 = assay: Growth inhibition of human HCT116 cells after 48 hrs by SRB assay; format: functional; conditions: HCT-116, 48 h
[9] = Growth inhibition of human […] cells after 48 hrs by SRB assay; format: functional
NCI-H23 = assay: Growth inhibition of human NCI-H23 cells after 48 hrs by SRB assay; format: functional; conditions: NCI-H23, 48 h
COLO 205 = assay: Growth inhibition of human COLO205 cells after 48 hrs by SRB assay; format: functional; conditions: COLO 205, 48 h
SK-OV-3 = assay: Growth inhibition of human SKOV3 cells after 48 hrs by SRB assay; format: functional; conditions: SK-OV-3, 48 h; in short: as §3
UO-31 = assay: Growth inhibition of human UO31 cells after 48 hrs by SRB assay; format: functional; conditions: UO-31, 48 h; in short: as §3
NCI-H322M = assay: Growth inhibition of human NCI-H322M cells after 48 hrs by SRB assay; format: functional
CAKI-1 = assay: Growth inhibition of human Caki1 cells after 48 hrs by SRB assay; format: functional; conditions: CAKI-1, 48 h; in short: as §1
MCF7 [10] = assay: Cell cycle arrest in human MCF7 cells by accumulation at G2/M phase at 5 uM after 48 hrs by flow cytometry (Rvb=5.9%); format: functional
NCI-H522 = assay: Growth inhibition of human NCI-H522 cells after 48 hrs by SRB assay; format: functional; conditions: NCI-H522, 48 h
SNB-19 = assay: Growth inhibition of human SNB19 cells after 48 hrs by SRB assay; format: functional; conditions: SNB-19, 48 h; in short: as §3
NCI/ADR-RES = assay: Growth inhibition of human NCI/ADR-RES cells after 48 hrs by SRB assay; format: functional; in short: as §1
HOP-62 = assay: Growth inhibition of human HOP62 cells after 48 hrs by SRB assay; format: functional; conditions: HOP-62, 48 h
MCF7 [11] = assay: Antiproliferative activity against human MCF7 cells after 24 hrs by SRB assay; format: functional, cell-based; conditions: MCF7, 24 h
In short: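 MCF-7 cells are grown for 24 h with or without drug, then for a further 48 h. Total cell protein is measured by sulforhodamine B staining, and the IC₅₀ is derived from it.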

[12] = Growth inhibition of human Hs 578T cells after 48 hrs by SRB assay; format: functional; in short: as §1

COc1ccc(/C=C/C(=O)c2cc(OC)c(OC)c(OC)c2)cc1B(O)O
GI50 (CCRF-CEM): 2.39 µM
inhibition (HUVEC): Active
Activity (MCF7 [1]): 14%
inhibition (Aorta): Active
GI50 (DU-145): 0.05 µM
EC50 [2]: 16.5 µM
GI50 (UACC-257): 4.41 µM
GI50 (RXF 393): 0.39 µM
inhibition [3]: 56%
GI50 (MDA-MB-435): 1.95 µM
GI50 (786-0): 0.39 µM
Activity (MCF7 [4]): 6.4%
GI50 (KM12): 15.4 µM
GI50 (SR): 2.18 µM
GI50 (EKVX): 1.31 µM
GI50 (SK-MEL-2): 3.33 µM
GI50 (MOLT-4): 3.6 µM
GI50 (Malme-3M): 5.49 µM
GI50 (OVCAR-8): 0.3 µM
GI50 (SK-MEL-5): 0.31 µM
GI50 (HOP-92): 0.38 µM
GI50 (SW-620): 0.037 µM
GI50 (K562): 3.46 µM
GI50 (NCI-H460): 0.028 µM
GI50 (NCI-H226): 4.14 µM
GI50 (SF-295): 2.73 µM
GI50 (BT-549): 0.021 µM
GI50 (SF-539): 0.035 µM
GI50 (UACC-62): 0.034 µM
GI50 (LOX IMVI): 0.06 µM
GI50 (OVCAR-5): 1.81 µM
IC50 [5]: 31 µM
GI50 (SF-268): 0.8 µM
GI50 (A498): 4.76 µM
GI50 (HCC 2998): 0.41 µM
GI50 (TK-10): 20.9 µM
GI50 (ACHN): 0.52 µM
GI50 (PC-3): 0.25 µM
GI50 (M14): 1.19 µM
GI50 (OVCAR-4): 2.06 µM
GI50 (IGROV-1): 0.088 µM
GI50 (MDA-MB-231): 0.11 µM
GI50 (A549): 0.45 µM
GI50 (OVCAR-3): 2.08 µM
Activity (A10): Active
GI50 (MCF7 [6]): 0.034 µM
GI50 (SN12C): 0.46 µM
GI50 (U-251): 0.025 µM
inhibition [7]: 4.4%
GI50 (HCT-15): < 0.01 µM
Activity (MCF7 [8]): 7.1%
GI50 (HCT-116): 0.37 µM
GI50 [9]: 1.12 µM
GI50 (NCI-H23): 0.14 µM
GI50 (COLO 205): 2.2 µM
GI50 (SK-OV-3): < 0.01 µM
GI50 (UO-31): 0.32 µM
GI50 (NCI-H322M): 8.44 µM
GI50 (CAKI-1): 6.39 µM
Activity (MCF7 [10]): 7.4%
GI50 (NCI-H522): 0.2 µM
GI50 (SNB-19): < 0.01 µM
GI50 (NCI/ADR-RES): 0.05 µM
GI50 (HOP-62): 0.098 µM
IC50 (MCF7 [11]): 0.9 µM
GI50 [12]: 0.046 µM

From ChEMBL document CHEMBL1157725 (Bioorg Med Chem, 2010)
